According to ChEMBL document CHEMBL1144559, “4-Pyridone derivatives as new inhibitors of bacterial enoyl-ACP reductase FabI” (Bioorg Med Chem, 2007):
≈ marks a conversion by molar mass, not a printed value.

Experiments:
[1] = Inhibition of Escherichia coli DH5-alpha His tagged Fab1; set-up: species or system DH5alpha
Summary of the method: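 His-tagged E. coli FabI was expressed in E. coli TOP10 (0.2% arabinose induction), purified on Ni–NTA and eluted with 250 mM imidazole. NADH consumption was read at 340 nm for 10 min at room temperature. IC50 is the concentration giving 50% reduction of absorption.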

Staphylococcus aureus = assay: Antimicrobial activity against Staphylococcus aureus ATCC 29213; assay type: functional
Summary of the method: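 Agar dilution on Mueller–Hinton agar with 5% horse blood, twofold serial compound dilutions. About 10^4 CFU per spot inoculated. Plates incubated at 35 °C for 20 h. MIC taken as the lowest concentration preventing visible growth.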

| Compound | IC50 [1] [nM] | MIC (Staphylococcus aureus) [µg/mL] |
| --- | --- | --- |
| CCCCc1c(Cc2c(Cl)cccc2Cl)c(=O)ccn1Cc1ccccc1 | 4500 | 32 (≈ 79.9 µM) |
| Cc1c(Cc2c(Cl)cccc2Cl)c(=O)ccn1Cc1ccc(C(=O)O)cc1 | 22000 | > 128 |
| Cc1c(Cc2ccccc2)c(=O)ccn1Cc1ccccc1 | 20000 | 64 (≈ 221 µM) |
| Cc1c(Cc2ccccc2Cl)c(=O)ccn1Cc1ccccc1 | 4200 | 64 (≈ 198 µM) |
| C=Cc1c(C)n(Cc2ccccc2)ccc1=O | > 100000 |  |
| Cc1c(CCc2ccccn2)c(=O)ccn1Cc1ccccc1 | > 100000 |  |
| Cc1c(Cc2c(Cl)cccc2Cl)c(=O)ccn1CCCCC(=O)O | 110000 |  |
| Cc1c(Cc2c(Cl)cccc2Cl)c(=O)ccn1Cc1c(Cl)cccc1Cl | 8400 | 32 (≈ 74.9 µM) |
| Cc1cccc(C)c1Cc1c(C)n(Cc2ccccc2)ccc1=O | 4300 | 16 (≈ 50.4 µM) |
| Cc1c(/C=C/c2ccccn2)c(=O)ccn1Cc1ccccc1 | > 100000 |  |
| Cc1[nH]ccc(=O)c1Cc1c(Cl)cccc1Cl | 120000 | > 64 |
| Cc1c(Cc2c(Cl)cccc2Cl)c(=O)ccn1C | 11000 | > 128 |
| CCCCc1c(C)n(Cc2ccccc2)ccc1=O | 61000 | > 128 |
| Cc1c(-c2ccccc2)c(=O)ccn1Cc1ccccc1 | 2900 |  |
| Oc1cc(Cl)ccc1Oc1ccc(Cl)cc1Cl [TRICLOSAN] | 510 | 0.125 (≈ 0.432 µM) |

More lines, in order of falling IC50 [1], values ahead:

| IC50 [1] [nM] | MIC (Staphylococcus aureus) [µg/mL] | Compound |
| --- | --- | --- |
| 2700 | 4 (≈ 12.3 µM) | Cc1c(Cc2c(F)cccc2F)c(=O)ccn1Cc1ccccc1 |
| 2500 | 32 (≈ 79.7 µM) | Cc1c(Cc2c(Cl)cccc2Cl)c(=O)ccn1Cc1ccc(C(N)=O)cc1 |
| 2000 | 32 (≈ 89.3 µM) | Cc1c(Cc2ccc(Cl)cc2Cl)c(=O)ccn1Cc1ccccc1 |
| 1900 | 64 (≈ 124 µM) | Cc1c(Cc2c(Cl)cccc2Cl)c(=O)ccn1CC(C)(C)SCc1cccc(C(F)(F)F)c1 |
| 1800 | 8 (≈ 22.6 µM) | Cc1c(Cc2c(Cl)cccc2Cl)c(=O)ccn1CCCCCO |
| 1800 | 16 (≈ 39.7 µM) | Cc1c(Cc2c(Cl)cccc2Cl)c(=O)ccn1Cc1ccc([N+](=O)[O-])cc1 |
| 1500 | 8 (≈ 20.4 µM) | Cc1c(Cc2c(Cl)cc(Cl)cc2Cl)c(=O)ccn1Cc1ccccc1 |
| 780 | 8 (≈ 21.5 µM) | CCc1c(Cc2c(Cl)cccc2Cl)c(=O)ccn1Cc1ccccc1 |
| 470 | 2 (≈ 5.74 µM) | Cc1c(Cc2c(Cl)cccc2Cl)c(=O)ccn1Cc1ccco1 |
| 400 | 32 (≈ 108 µM) | Cc1c(CC2CCCCC2)c(=O)ccn1Cc1ccccc1 |
| 390 | 2 (≈ 5.85 µM) | Cc1c(Cc2c(F)cccc2Cl)c(=O)ccn1Cc1ccccc1 |
| 380 | 8 (≈ 24.7 µM) | CCCCc1cc(=O)c(Cc2c(Cl)cccc2Cl)c(C)[nH]1 |
| 310 | 2 (≈ 6.17 µM) | CCCCn1ccc(=O)c(Cc2c(Cl)cccc2Cl)c1C |
| 300 | 0.5 (≈ 1.4 µM) | Cc1c(Cc2c(Cl)cccc2Cl)c(=O)ccn1Cc1ccccc1 |
| 300 | > 128 | COC(=O)c1ccc(Cn2ccc(=O)c(Cc3c(Cl)cccc3Cl)c2C)cc1 |
| 290 | 1 (≈ 2.68 µM) | Cc1c(Cc2c(Cl)cccc2Cl)c(=O)ccn1Cc1ccc(N)cc1 |
| 290 | 2 (≈ 5.49 µM) | Cc1[nH]c(CC2CCCCC2)cc(=O)c1Cc1c(Cl)cccc1Cl |
| 220 | 32 (≈ 78.4 µM) | CCCCCCCCCCn1ccc(=O)c(Cc2c(Cl)cccc2Cl)c1C |
| 220 | 0.25 (≈ 0.686 µM) | Cc1c(Cc2c(Cl)cccc2Cl)c(=O)ccn1CC1CCCCC1 |
